Results taken from publication PMC8788976 (Veterinary Medicine and Science, 2021).

Columns and labels:
[1] = Plasma concentrations in the single dose arthritis induction study; assay type: in vivo, Beagle dogs
In short: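 Ten male Beagles (23–36 months, 9–12 kg); six received oral 4 mg/kg on day 0 and again on day 12. Urate crystal suspension injected into the stifle joint on days 0 (2 h post-dose), 2, 7, 14 and 21. Jugular blood taken at each injection time and processed as for plasma PK. Parent and pyrazol metabolite quantified by HPLC-MS/MS.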

[2] = test system: COX-2 enzymes isolated from sheep placenta; conditions: ref Wagemakers et al., 2009; cited from earlier work
[3] = Single oral dose pharmacokinetic study in Beagle dogs; assay type: in vivo; conditions: for AUC 24h / AUC last / C max: mean ± SD; for T last / T max: median (range)
In short: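 Single oral dose of 1 or 4 mg/kg given as micronised drug in gelatine capsules, followed by 5 ml water; dogs fasted overnight until 4 h post-dose. Jugular blood taken pre-dose, at 0.25–12 h, then daily to day 21. K3-EDTA plasma (2500 g, 15 min, 4°C) stored at −80°C. Parent and pyrazol metabolite measured by SPE then HPLC-MS/MS (celecoxib internal standard). Non-compartmental analysis: Cmax observed; AUC by linear trapezoidal rule; AUCinf extrapolated using the terminal rate constant.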

[4] = Plasma concentrations in the repeated dose arthritis induction study; assay type: in vivo, Beagle dogs
In short: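 Twelve male Beagles given oral 8 mg/kg on day 0, then 4 mg/kg weekly on days 7, 14 and 21, with stifle urate crystal inductions during the study. Jugular blood taken at time points including each intra-articular injection, and through day 56. Plasma processed as in the PK study. Pyrazol metabolite quantified by SPE then HPLC-MS/MS; values reported as mean ± SD.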

[5] = test system: urate crystal-induced acute arthritis; assay type: in vivo, Beagle dogs; conditions: plasma level, acute arthritis induction model in dogs
In short: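 Efficacy dataset: 18 enflicoxib-treated dogs from both urate arthritis studies, giving 71 paired observations of plasma parent or pyrazol metabolite level and lameness score taken at the same time. These pairs were linked to the population PK model to define the minimum effective plasma concentration.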

[6] = Population PK model of enflicoxib and pyrazol metabolite; set-up: species or system Beagle dogs
In short: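 Population PK model built from two sources. Toxicokinetic data: 228 samples from 12 Beagles, days 1 and 28, daily 1 or 4 mg/kg. PK data: 341 parent/metabolite samples from 26 Beagles in the oral PK and two arthritis studies. Structure: two-compartment parent (first-order absorption with lag, first-order elimination) and three-compartment metabolite. Body weight included as covariate. Evaluated by visual predictive check (90% intervals); parameter CIs from non-parametric bootstrap.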

[7] = test system: urate crystal-induced acute arthritis; test: Single dose arthritis induction study; assay type: in vivo, Beagle dogs
In short: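 Male Beagles (23–36 months, 9–12 kg). Groups: six dogs oral 4 mg/kg on days 0 and 12; three dogs reference coxib 2 mg/kg on days 0 and 14; one dog untreated. Stifle urate crystal injections on days 0 (2 h post-dose), 2, 7, 14 and 21. Blinded scoring before and 0.5–12 h after each injection. Standing plus walking lameness summed as CLS; pain scored on palpation.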

## NS(=O)(=O)c1ccc(-n2nc(C(F)(F)F)cc2-c2ccc(F)cc2F)cc1 [Pyrazol metabolite]
[1]; day 0, single 4 mg/kg enflicoxib, average ± SD
  plasma concentration: 59 ± 34 ng/mL
[1]; day 2, single 4 mg/kg enflicoxib, average ± SD
  plasma concentration: 207 ± 191 ng/mL
[1]; day 7, single 4 mg/kg enflicoxib, average ± SD
  plasma concentration: 321 ± 241 ng/mL
[1]; day 14, after second 4 mg/kg dose on day 12, average ± SD
  plasma concentration: 492 ± 240 ng/mL
[1]; day 21, after second 4 mg/kg dose on day 12, average ± SD
  plasma concentration: 398 ± 172 ng/mL
[2]
  selectivity for COX-2 versus COX-1: more than 250 fold
[3]; single oral enflicoxib 1 mg/kg
  AUC 24h: 1104 ± 502 ng·h/mL
  AUC last: 40,784 ± 10,228 ng·h/ml
  C max: 165.8 ± 48.5 ng/mL
  T last: 480 h
  T max: 132.0 (96–168) h
[3]; single oral enflicoxib 4 mg/kg
  AUC 24h: 2647 ± 1322 ng·h/mL
  AUC last: 132,329 ± 33,065 ng·h/ml
  C max: 577.0 ± 203.4 ng/mL
  T last: 480 h
  T max: 132.0 (96–168) h
[3]; single oral enflicoxib 1 or 4 mg/kg, not adequately determinable
  terminal half-life read from the graphic profile: around 14 days
[4]; day 23, 8 mg/kg loading, 4 mg/kg on days 7, 14, 21
  maximum plasma level: 1748 ± 334 ng/mL
[4]; day 56, 28 days after last dose administration
  plasma level at end of experimental period: 348 ± 152 ng/mL
[5]
  Minimum Effective Concentration (MEC): 411 ng/mL
[6]; apparent clearance of pyrazol metabolite, bootstrap
  CLM/F (θ7), Bootstrap Median: 0.111 L/h
[6]; apparent clearance of pyrazol metabolite, θ7·(WGT/9.9)^0.75
  CLM/F (θ7), Value: 0.111 L/h
[6]; central compartment, assumed the same as that of enflicoxib
  VM/F (θ4), Value: 6.59 L
[6]; central compartment, bootstrap
  VM/F (θ4), Bootstrap Median: 6.60 L
[6]; central-deep peripheral, bootstrap
  CLM2/F (θ12), Bootstrap Median: 0.132 L/h
[6]; central-shallow peripheral, bootstrap
  CLMP/F (θ8), Bootstrap Median: 13.2 L/h
[6]; deep peripheral compartment, bootstrap
  VM2/F (θ13), Bootstrap Median: 13.5 L
[6]; deep peripheral compartment, θ13·(WGT/9.9)^1.0
  VM2/F (θ13), Value: 13.4 L
[6]; distribution clearance central-deep peripheral, θ12·(WGT/9.9)^0.75
  CLM2/F (θ12), Value: 0.131 L/h
[6]; distribution clearance central-shallow peripheral, θ8·(WGT/9.9)^0.75
  CLMP/F (θ8), Value: 13.2 L/h
[6]; population PK model
  estimated terminal half-life: 13.8 days
[6]; random parameter, %CV
  Inter-individual variability on CLM/F, Value: 31%
  Residual variability, Value: 20%
[6]; random parameter, bootstrap
  Inter-individual variability on CLM/F, Bootstrap Median: 31%
  Residual variability, Bootstrap Median: 20%
[6]; shallow peripheral compartment, bootstrap
  VMP/F (θ9), Bootstrap Median: 29.33 L
[6]; shallow peripheral compartment, θ9·(WGT/9.9)^1.0
  VMP/F (θ9), Value: 29.3 L

## NS(=O)(=O)c1ccc(-n2nc(C(F)(F)F)cc2-c2ccc(F)cc2)cc1 [mavacoxib]
[7]; days 0 and 7, mavacoxib 2 mg/kg on days 0 and 14
  lameness and pain after induction: some degree of lameness and pain
[7]; days 14 and 21, after second administration on day 14, mavacoxib 2 mg/kg
  lameness or pain after induction: none or mild lameness or pain
